Test results from publication PMC9073044 (Saudi Journal of Biological Sciences, 2021).
Counter-ions that a name gives are not always drawn. One block for each compound: values may come before it.

How the values were obtained:
Caco-2 cells monolayer = Caco-2 cells monolayer transport study; type: in vitro ADME
In short: (§1)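 Caco-2 cells seeded at 1 × 10^5/cm2 on 0.33 cm2 transwell inserts and grown 21 days in DMEM with 20% FBS; TEER >300 Ω•cm2. Monolayers were preincubated 30 min in 37 ℃ HBSS with 10 mM HEPES. Test compound at 12, 120 and 1200 μg/mL was run bidirectionally, ± GF120918, for 2 h. […] Lucifer yellow (20 μg/mL, AP→BL, fluorescence) checked tight junctions.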

rats intestine = assay: In-situ single-pass intestinal perfusion; type: in vivo, SD rats
[1] = Caco-2 cells monolayer transport study; type: in vitro ADME; details: human
In short: as §1

human DNA polymerase = details: ref Reis et al., 2013; cited from earlier work
[2] = ref Du et al., 2019, Yuen et al., 1995; cited from earlier work
[3] = Cytotoxicity by MTT assay; type: cell-based; details: human, Caco-2 cells
In short: (§2)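 MTT assay: Caco-2 cells seeded at 5 × 10^3 per well in 96-well plates and incubated 24 h. Medium was replaced with test compound (12, 120 or 1200 μg/mL) for 24 h. MTT was then added for 4 h, the supernatant removed, formazan dissolved in DMSO, and absorbance read at 630 nm.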

Caco-2 cells = assay: Cytotoxicity by MTT assay; type: cell-based; details: lamivudine 12, 120 and 1200 μg/mL, 24 h
In short: as §2

[4] = Caco-2, with GF120918 (elacridar), 10 μM

Compound: COCCc1ccc(OCC(O)CNC(C)C)cc1 (stereo not shown) [Metoprolol tartrate]
Peff (rats intestine; control drugs, perfusion concentration 120 μg/mL, mean ± SD, n = 6): 6.13 ± 2.49 ×10^-5 cm/s
Papp A→B at 2 h ([1]; Caco-2): 16 ± 0.652 ×10⁻⁶ cm/s

Compound: C[C@H]1O[C@@H](O[C@H]2[C@@H](O)C[C@H](O[C@H]3[C@@H](O)C[C@H](O[C@H]4CC[C@@]5(C)[C@H](CC[C@@H]6[C@@H]5C[C@@H](O)[C@]5(C)[C@@H](C7=CC(=O)OC7)CC[C@]65O)C4)O[C@@H]3C)O[C@@H]2C)C[C@H](O)[C@@H]1O [Digoxin]
Papp A→B at 2 h ([1]; Caco-2): 0.09 ± 0.005 ×10⁻⁶ cm/s
Papp B→A at 2 h, 30 μg/mL ([1]; Caco-2): 11.9 ± 0.312 ×10⁻⁶ cm/s
efflux ratio at 2 h, 30 μg/mL ([1]; Caco-2): 133
Papp A→B at 2 h, 30 μg/mL [1, 4]: 3.59 ± 0.128 ×10⁻⁶ cm/s
Papp B→A at 2 h, 30 μg/mL [1, 4]: 5.15 ± 0.058 ×10⁻⁶ cm/s
efflux ratio at 2 h, 30 μg/mL [1, 4]: 1.43

Compound: Nc1nc2c(ncn2COCCO)c(=O)[nH]1 [Acyclovir]
Papp A→B at 2 h ([1]; Caco-2): 0.081 ± 0.011 ×10⁻⁶ cm/s

The next lines start with results.

%lucifer yellow (Caco-2 cells monolayer; lucifer yellow 20 μg/mL, AP-BL, without GF120918, 2 h): 0.81 ± 0.03%
Compound: Lucifer yellow

permeability in BCS (rats intestine; from Peff in SPIP): moderate permeability
Papp A→B at 2 h, 12 μg/mL ([1]; Caco-2): 0.296 ± 0.005 ×10⁻⁶ cm/s
Papp A→B at 2 h, 120 μg/mL ([1]; Caco-2): 0.297 ± 0.015 ×10⁻⁶ cm/s
Papp A→B at 2 h, 1200 μg/mL ([1]; Caco-2): 0.285 ± 0.011 ×10⁻⁶ cm/s
Papp B→A at 2 h, 12 μg/mL ([1]; Caco-2): 0.788 ± 0.044 ×10⁻⁶ cm/s
Papp B→A at 2 h, 120 μg/mL ([1]; Caco-2): 0.77 ± 0.027 ×10⁻⁶ cm/s
Papp B→A at 2 h, 1200 μg/mL ([1]; Caco-2): 0.737 ± 0.009 ×10⁻⁶ cm/s
Papp A→B at 2 h, 12 μg/mL [1, 4]: 0.307 ± 0.008 ×10⁻⁶ cm/s
Papp A→B at 2 h, 120 μg/mL [1, 4]: 0.322 ± 0.007 ×10⁻⁶ cm/s
Papp A→B at 2 h, 1200 μg/mL [1, 4]: 0.293 ± 0.004 ×10⁻⁶ cm/s
Papp B→A at 2 h, 12 μg/mL [1, 4]: 0.548 ± 0.011 ×10⁻⁶ cm/s
Papp B→A at 2 h, 120 μg/mL [1, 4]: 0.519 ± 0.008 ×10⁻⁶ cm/s
Papp B→A at 2 h, 1200 μg/mL [1, 4]: 0.531 ± 0.012 ×10⁻⁶ cm/s
permeability in BCS (Caco-2 cells monolayer; from Papp on Caco-2 cells monolayer, between high- and low-permeability controls): moderate-permeability
Compound: Nc1ccn([C@@H]2CS[C@H](CO)O2)c(=O)n1 [Lamivudine]
affinity in human DNA polymerase (human DNA polymerase): low affinity
bioavailability [2]: exceed 80%
viability at 24 h, 1200 μg/mL [3]: > 80%
growth ability of Caco-2 cells (Caco-2 cells): did not significantly affect
